Results taken from ChEMBL document CHEMBL2429794, “Tuning the antibacterial activity of amphiphilic neamine derivatives and comparison to paromamine homologues” (J Med Chem, 2013).
Converted amounts (≈) assume the structure as drawn.

How the values were obtained:
Acinetobacter lwoffii [1] = assay: Antibacterial activity against Acinetobacter lwoffii AI.88-483 expressing APH3'-6A after 24 hrs by geometric microdilution method; format: functional; conditions: AI.88-483, 24 h
Escherichia coli [2] = assay: Antibacterial activity against Escherichia coli PAZ505H8101 expressing AAC6'-1B after 24 hrs by geometric microdilution method; format: functional; conditions: PAZ505H8101, 24 h
Acinetobacter lwoffii [3] = assay: Antibacterial activity against Acinetobacter lwoffii ATCC 17925 after 24 hrs by geometric microdilution method; format: functional; conditions: ATCC 17925, 24 h
Pseudomonas aeruginosa [4] = assay: Antibacterial activity against Pseudomonas aeruginosa F03 expressing AAC6'-2A after 24 hrs by geometric microdilution method; format: functional; conditions: F03, 24 h
Staphylococcus aureus [5] = assay: microbe, parasite or virus in culture; conditions: ATCC 25923, 24 h
Staphylococcus aureus [6] = assay: Antibacterial activity against fluoroquinolone-resistant Staphylococcus aureus 1199B expressing NorA efflux pump after 24 hrs by geometric microdilution method; format: functional
How it was run: (§1)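 Broth cultures were incubated in plates at 37 °C, and growth was read as absorbance at 650 nm after 1, 4, 7 and 24 h. Ampicillin (16 mg/L) was the positive control and DMSO the negative control. Each MIC (μg/mL) is the average of at least three determinations.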

Staphylococcus aureus [7] = assay: Antibacterial activity against Staphylococcus aureus expressing aminoglycoside-6'-N-acetyltransferase/2''-O-phosphoryltransferase after 24 hrs by geometric microdilution method; format: functional; how it was run: as §1
Staphylococcus aureus [8] = assay: Antibacterial activity against Staphylococcus aureus expressing aminoglycoside-[…] after 24 hrs by geometric microdilution method; format: functional; how it was run: as §1
Staphylococcus aureus [9] = assay: Antibacterial activity against healthcare-acquired methicillin-resistant Staphylococcus aureus ATCC 33592 after 24 hrs by geometric microdilution method; format: functional; conditions: ATCC 33592, 24 h; how it was run: as §1
Pseudomonas aeruginosa [10] = assay: Antibacterial activity against Pseudomonas aeruginosa PA22 (PT629) expressing MexXY after 24 hrs by geometric microdilution method; format: functional
Escherichia coli [11] = assay: microbe, parasite or virus in culture; conditions: ATCC 25922, 24 h
Escherichia coli [12] = assay: Antibacterial activity against Escherichia coli L58058.1 expressing ANT2''-1A after 24 hrs by geometric microdilution method; format: functional; conditions: L58058.1, 24 h
Staphylococcus aureus [13] = assay: Antibacterial activity against Staphylococcus aureus expressing aminoglycoside-3'-O-phosphoryltransferase after 24 hrs by geometric microdilution method; format: functional; how it was run: as §1
Pseudomonas aeruginosa [14] = assay: Antibacterial activity against Pseudomonas aeruginosa ATCC 27853 after 24 hrs by geometric microdilution method; format: functional; conditions: ATCC 27853, 24 h
Klebsiella pneumoniae = assay: Antibacterial activity against Klebsiella pneumoniae ATCC 700603 after 24 hrs by geometric microdilution method; format: functional; conditions: ATCC 700603, 24 h
Staphylococcus aureus [15] = assay: Antibacterial activity against vancomycin-resistant Staphylococcus aureus VRS2 after 24 hrs by geometric microdilution method; format: functional; conditions: VRS2, 24 h; how it was run: as §1
Staphylococcus aureus [16] = assay: Antibacterial activity against 14- and 15-membered macrolide-resistant Staphylococcus aureus expressing MsrA efflux pump after 24 hrs by geometric microdilution method; format: functional; how it was run: as §1

SMILES | MIC (Acinetobacter lwoffii [1]) [µg/mL] | MIC (Escherichia coli [2]) [µg/mL] | MIC (Acinetobacter lwoffii [3]) [µg/mL] | MIC (Pseudomonas aeruginosa [4]) [µg/mL] | MIC (Staphylococcus aureus [5]) [µg/mL] | MIC (Staphylococcus aureus [6]) [µg/mL] | MIC (Staphylococcus aureus [7]) [µg/mL] | MIC (Staphylococcus aureus [8]) [µg/mL] | MIC (Staphylococcus aureus [9]) [µg/mL] | MIC (Pseudomonas aeruginosa [10]) [µg/mL] | MIC (Escherichia coli [11]) [µg/mL] | MIC (Escherichia coli [12]) [µg/mL] | MIC (Staphylococcus aureus [13]) [µg/mL] | MIC (Pseudomonas aeruginosa [14]) [µg/mL] | MIC (Klebsiella pneumoniae) [µg/mL] | MIC (Staphylococcus aureus [15]) [µg/mL] | MIC (Staphylococcus aureus [16]) [µg/mL]
NC[C@H]1O[C@H](O[C@H]2[C@H](O)[C@@H](OCc3ccc4ccccc4n3)[C@H](N)C[C@@H]2N)[C@H](N)[C@@H](OCc2ccc3ccccc3n2)[C@@H]1OCc1ccc2ccccc2n1 | > 128 | > 128 | 128 (≈ 172 µM) | > 128 | 128 (≈ 172 µM) | > 128 | 128 (≈ 172 µM) | > 128 | 64 (≈ 85.8 µM) | > 128 | > 128 | > 128 | 64 (≈ 85.8 µM) | > 128 | > 128 | 64 (≈ 85.8 µM) | –
NC[C@H]1O[C@H](O[C@H]2[C@H](O)[C@@H](OCCCc3ccc4ccccc4c3)[C@H](N)C[C@@H]2N)[C@H](N)[C@@H](OCCCc2ccc3ccccc3c2)[C@@H]1OCCCc1ccc2ccccc2c1 | – | 32 (≈ 38.7 µM) | – | 64 (≈ 77.4 µM) | > 128 | > 128 | 64 (≈ 77.4 µM) | 128 (≈ 155 µM) | 128 (≈ 155 µM) | 128 (≈ 155 µM) | 128 (≈ 155 µM) | > 128 | 32 (≈ 38.7 µM) | 128 (≈ 155 µM) | – | > 128 | 32 (≈ 38.7 µM)
N[C@H]1[C@@H](O[C@H]2[C@H](O)[C@@H](OCc3ccc4ccccc4c3)[C@H](N)C[C@@H]2N)O[C@H](CO)[C@@H](OCc2ccc3ccccc3c2)[C@@H]1OCc1ccc2ccccc2c1 | > 128 | 16 (≈ 21.5 µM) | 1 (≈ 1.34 µM) | 32 (≈ 43 µM) | 2 (≈ 2.69 µM) | 16 (≈ 21.5 µM) | 16 (≈ 21.5 µM) | 8 (≈ 10.8 µM) | 64 (≈ 86 µM) | 32 (≈ 43 µM) | 64 (≈ 86 µM) | 32 (≈ 43 µM) | 4 (≈ 5.38 µM) | 32 (≈ 43 µM) | 32 (≈ 43 µM) | 128 (≈ 172 µM) | 32 (≈ 43 µM)
N[C@H]1[C@@H](O[C@H]2[C@H](O)[C@@H](O)[C@H](N)C[C@@H]2N)O[C@H](CO)[C@@H](O)[C@@H]1O [PAROMAMINE] | – | > 128 | – | > 128 | 32 (≈ 99 µM) | > 128 | > 128 | > 128 | > 128 | > 128 | > 128 | > 128 | > 128 | > 128 | – | > 128 | > 128
NC[C@H]1O[C@H](O[C@H]2[C@H](O)[C@@H](OCc3ccc4ccccc4c3)[C@H](N)C[C@@H]2N)[C@H](N)[C@@H](OCc2ccc3ccccc3c2)[C@@H]1O | > 128 | 64 (≈ 106 µM) | 64 (≈ 106 µM) | 128 (≈ 212 µM) | 8 (≈ 13.3 µM) | 8 (≈ 13.3 µM) | 8 (≈ 13.3 µM) | 8 (≈ 13.3 µM) | 16 (≈ 26.5 µM) | > 128 | 64 (≈ 106 µM) | 64 (≈ 106 µM) | 4 (≈ 6.64 µM) | 128 (≈ 212 µM) | ≥ 128 | 16 (≈ 26.5 µM) | 8 (≈ 13.3 µM)
NC[C@H]1O[C@H](O[C@H]2[C@H](O)[C@@H](OCc3ccccc3)[C@H](N)C[C@@H]2N)[C@H](N)[C@@H](OCc2ccccc2)[C@@H]1O | – | – | – | – | > 128 | > 128 | > 128 | > 128 | – | – | – | – | > 128 | – | – | – | –
NC[C@H]1O[C@H](O[C@H]2[C@H](O)[C@@H](O[C@H]3O[C@H](CO)[C@@H](O)[C@H](N)[C@H]3O)[C@H](N)C[C@@H]2N)[C@H](N)C[C@@H]1O [TOBRAMYCIN] | 1 (≈ 2.14 µM) | 32 (≈ 68.4 µM) | 0.5 (≈ 1.07 µM) | 128 (≈ 274 µM) | – | – | – | – | – | 1 (≈ 2.14 µM) | 0.5 (≈ 1.07 µM) | 64 (≈ 137 µM) | – | 0.5 (≈ 1.07 µM) | 4 (≈ 8.56 µM) | – | –
NC[C@H]1O[C@H](O[C@H]2[C@H](O)[C@@H](OCCCCc3ccc4ccccc4c3)[C@H](N)C[C@@H]2N)[C@H](N)[C@@H](OCCCCc2ccc3ccccc3c2)[C@@H]1OCCCCc1ccc2ccccc2c1 | – | 128 (≈ 147 µM) | – | 128 (≈ 147 µM) | > 128 | > 128 | 128 (≈ 147 µM) | 128 (≈ 147 µM) | > 128 | 128 (≈ 147 µM) | 128 (≈ 147 µM) | > 128 | 128 (≈ 147 µM) | 128 (≈ 147 µM) | – | > 128 | 128 (≈ 147 µM)
CCCCCCO[C@@H]1[C@@H](N)[C@@H](O[C@H]2[C@H](O)[C@@H](OCCCCCC)[C@H](N)C[C@@H]2N)O[C@H](CN)[C@H]1O | > 128 | 128 (≈ 261 µM) | > 128 | > 128 | 128 (≈ 261 µM) | 128 (≈ 261 µM) | > 128 | > 128 | 128 (≈ 261 µM) | > 128 | 128 (≈ 261 µM) | 128 (≈ 261 µM) | > 128 | > 128 | > 128 | 128 (≈ 261 µM) | 128 (≈ 261 µM)
